# Experimental data from ChEMBL document CHEMBL2177000, “Pharmacokinetic optimization of class-selective histone deacetylase inhibitors and identification of associated candidate predictive biomarkers of hepatocellular carcinoma tumor response” (J Med Chem, 2012).
# Tests used:
# [1] = molecular target: T1, Polyamine deacetylase HDAC10 (Homo sapiens, UniProt Q969S8); assay: Inhibition of HDAC10 using p53 (379 to 382 residues) based fluorogenic peptide substrate
# T1 sequence (Q969S8 whole entry): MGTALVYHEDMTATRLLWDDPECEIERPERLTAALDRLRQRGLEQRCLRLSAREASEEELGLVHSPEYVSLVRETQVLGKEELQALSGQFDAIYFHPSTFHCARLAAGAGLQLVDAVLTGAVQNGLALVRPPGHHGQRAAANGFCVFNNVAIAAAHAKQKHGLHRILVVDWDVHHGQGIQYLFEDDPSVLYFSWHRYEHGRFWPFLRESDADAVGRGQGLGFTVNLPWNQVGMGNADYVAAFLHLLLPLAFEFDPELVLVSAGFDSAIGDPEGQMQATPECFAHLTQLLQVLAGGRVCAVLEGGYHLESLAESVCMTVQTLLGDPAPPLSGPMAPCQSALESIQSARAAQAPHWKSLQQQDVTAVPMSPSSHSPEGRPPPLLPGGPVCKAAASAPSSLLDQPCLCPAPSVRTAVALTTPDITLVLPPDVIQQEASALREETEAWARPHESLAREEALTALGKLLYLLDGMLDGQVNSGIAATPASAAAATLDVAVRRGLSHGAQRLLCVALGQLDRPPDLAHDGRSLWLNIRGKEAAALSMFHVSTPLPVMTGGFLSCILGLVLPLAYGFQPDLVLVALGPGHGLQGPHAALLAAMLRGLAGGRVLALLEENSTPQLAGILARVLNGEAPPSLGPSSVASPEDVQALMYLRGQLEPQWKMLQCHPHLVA
# Histone deacetylase 1 = Histone deacetylase 1 (Homo sapiens, UniProt Q13547); assay: Inhibition of HDAC1 using p53 (379 to 382 residues) based fluorogenic peptide substrate
# Chain of Histone deacetylase 1 (Q13547 whole entry, the tested form may be a part): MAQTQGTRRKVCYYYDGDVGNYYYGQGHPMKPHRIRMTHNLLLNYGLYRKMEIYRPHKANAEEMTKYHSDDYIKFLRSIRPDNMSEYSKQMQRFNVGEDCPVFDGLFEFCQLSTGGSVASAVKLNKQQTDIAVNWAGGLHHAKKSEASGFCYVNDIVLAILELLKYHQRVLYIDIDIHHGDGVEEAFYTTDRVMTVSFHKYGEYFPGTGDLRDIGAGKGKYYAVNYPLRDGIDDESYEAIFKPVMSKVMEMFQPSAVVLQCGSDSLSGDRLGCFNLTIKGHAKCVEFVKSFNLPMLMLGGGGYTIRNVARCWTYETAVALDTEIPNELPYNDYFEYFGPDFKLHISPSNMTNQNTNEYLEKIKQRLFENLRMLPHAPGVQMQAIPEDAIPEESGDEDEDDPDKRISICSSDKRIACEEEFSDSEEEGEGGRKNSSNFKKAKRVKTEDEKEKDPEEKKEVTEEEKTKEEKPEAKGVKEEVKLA
# Histone deacetylase 8 = molecular target: T2, Histone deacetylase 8 (Homo sapiens, UniProt Q9BY41); assay: Inhibition of HDAC8 using p53 (379 to 382 residues) based fluorogenic peptide substrate
# T2 sequence (Q9BY41 whole entry): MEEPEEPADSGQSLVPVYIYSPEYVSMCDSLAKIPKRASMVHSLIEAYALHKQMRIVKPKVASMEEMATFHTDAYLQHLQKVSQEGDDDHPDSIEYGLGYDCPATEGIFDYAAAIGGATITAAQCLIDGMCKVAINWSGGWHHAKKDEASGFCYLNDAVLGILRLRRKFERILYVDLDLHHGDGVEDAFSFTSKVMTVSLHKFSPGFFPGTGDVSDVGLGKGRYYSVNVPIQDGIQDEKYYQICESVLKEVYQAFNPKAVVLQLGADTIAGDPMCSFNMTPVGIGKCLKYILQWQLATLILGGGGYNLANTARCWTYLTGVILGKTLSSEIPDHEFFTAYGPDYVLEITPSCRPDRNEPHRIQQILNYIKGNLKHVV
# Cytochrome P450 2C19 = Cytochrome P450 2C19 (Homo sapiens, UniProt P33261); assay: Inhibition of CYP2C19 in human liver microsomes in presence of NADPH by LC-MS/MS method; assay type: ADME, Microsome
# Chain of Cytochrome P450 2C19 (P33261 whole entry, the tested form may be a part): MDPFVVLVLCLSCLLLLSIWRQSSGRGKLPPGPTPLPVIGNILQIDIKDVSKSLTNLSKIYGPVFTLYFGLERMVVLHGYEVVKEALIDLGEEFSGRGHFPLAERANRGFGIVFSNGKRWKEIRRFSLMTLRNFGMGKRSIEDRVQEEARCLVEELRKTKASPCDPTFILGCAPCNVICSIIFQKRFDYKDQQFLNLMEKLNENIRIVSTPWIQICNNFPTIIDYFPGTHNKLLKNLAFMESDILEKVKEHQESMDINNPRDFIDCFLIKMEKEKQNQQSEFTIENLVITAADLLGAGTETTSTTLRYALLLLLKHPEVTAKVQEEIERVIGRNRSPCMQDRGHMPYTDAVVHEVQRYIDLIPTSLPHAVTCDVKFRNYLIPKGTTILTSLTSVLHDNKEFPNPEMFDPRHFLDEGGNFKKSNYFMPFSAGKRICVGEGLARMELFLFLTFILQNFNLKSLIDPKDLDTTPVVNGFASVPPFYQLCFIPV
# Histone deacetylase 2 = Histone deacetylase 2 (Homo sapiens, UniProt Q92769); assay: Inhibition of HDAC2 using p53 (379 to 382 residues) based fluorogenic peptide substrate
# Chain of Histone deacetylase 2 (Q92769 whole entry, the tested form may be a part): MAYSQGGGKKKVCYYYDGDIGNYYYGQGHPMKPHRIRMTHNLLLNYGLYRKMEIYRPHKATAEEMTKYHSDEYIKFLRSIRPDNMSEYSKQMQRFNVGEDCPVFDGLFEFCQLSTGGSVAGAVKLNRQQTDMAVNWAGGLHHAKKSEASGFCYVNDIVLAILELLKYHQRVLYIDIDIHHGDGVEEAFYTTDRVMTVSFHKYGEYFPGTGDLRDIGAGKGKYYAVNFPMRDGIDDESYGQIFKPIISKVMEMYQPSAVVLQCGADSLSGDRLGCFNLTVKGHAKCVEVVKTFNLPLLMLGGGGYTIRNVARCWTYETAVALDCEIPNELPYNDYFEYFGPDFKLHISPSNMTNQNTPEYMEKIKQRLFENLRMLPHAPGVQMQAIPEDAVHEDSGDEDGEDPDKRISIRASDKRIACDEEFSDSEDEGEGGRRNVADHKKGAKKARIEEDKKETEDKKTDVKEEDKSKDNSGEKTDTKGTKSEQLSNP
# Histone deacetylase 7 = molecular target: T3, Histone deacetylase 7 (Homo sapiens, UniProt Q8WUI4); assay: Inhibition of HDAC7 using p53 (379 to 382 residues) based fluorogenic peptide substrate
# T3 sequence (Q8WUI4 whole entry): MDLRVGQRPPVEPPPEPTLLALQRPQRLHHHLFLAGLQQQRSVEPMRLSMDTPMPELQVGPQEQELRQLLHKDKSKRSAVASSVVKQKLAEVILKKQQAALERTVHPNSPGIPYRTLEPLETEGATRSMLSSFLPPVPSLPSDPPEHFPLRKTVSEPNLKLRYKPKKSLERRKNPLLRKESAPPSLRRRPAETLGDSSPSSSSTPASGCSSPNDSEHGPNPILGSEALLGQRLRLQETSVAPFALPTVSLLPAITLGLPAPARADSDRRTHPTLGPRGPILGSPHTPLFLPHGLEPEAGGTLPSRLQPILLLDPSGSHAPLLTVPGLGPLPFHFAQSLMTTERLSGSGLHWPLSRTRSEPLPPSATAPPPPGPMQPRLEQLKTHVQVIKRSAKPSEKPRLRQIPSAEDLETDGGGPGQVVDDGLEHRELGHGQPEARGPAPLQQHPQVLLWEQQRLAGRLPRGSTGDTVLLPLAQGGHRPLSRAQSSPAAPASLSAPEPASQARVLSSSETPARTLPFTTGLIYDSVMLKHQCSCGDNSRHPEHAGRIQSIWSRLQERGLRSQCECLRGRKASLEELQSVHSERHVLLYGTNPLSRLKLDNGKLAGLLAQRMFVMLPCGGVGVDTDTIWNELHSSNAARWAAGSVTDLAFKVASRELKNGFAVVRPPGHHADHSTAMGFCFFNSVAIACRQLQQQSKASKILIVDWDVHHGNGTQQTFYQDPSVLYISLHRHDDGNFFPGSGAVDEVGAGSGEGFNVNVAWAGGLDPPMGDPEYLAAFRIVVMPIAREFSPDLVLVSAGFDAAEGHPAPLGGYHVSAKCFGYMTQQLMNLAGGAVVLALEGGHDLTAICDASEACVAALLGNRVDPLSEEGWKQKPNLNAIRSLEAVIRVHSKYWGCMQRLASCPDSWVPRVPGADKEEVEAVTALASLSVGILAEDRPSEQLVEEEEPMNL
# [2] = Cmax in BALB/C mouse at 10 mg/kg, po or 2 mg/kg, iv by LC-MS/MS method; assay type: ADME, organism-based; settings: BALB/C, in vivo
# In short: (§1)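 Female-unspecified BALB/C nude mice (15−20 g, N = 16 per arm); iv bolus 2 mg/kg in 5% DMSO/40% PEG400/55% saline and/or oral gavage 10 mg/kg as 0.445% microcrystalline cellulose microsuspension. Blood sampled at nine (iv) or eight (po) time points into sodium heparin tubes; plasma by LC-MS/MS; noncompartmental analysis.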
# [3] = Half life in BALB/C mouse at 10 mg/kg, po or 2 mg/kg, iv by LC-MS/MS method; assay type: ADME, organism-based; settings: BALB/C, in vivo; in short: as §1
# [4] = Tmax in BALB/C mouse at 10 mg/kg, po or 2 mg/kg, iv by LC-MS/MS method; assay type: ADME, organism-based; settings: BALB/C, in vivo
# In short: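 Single-dose PK: iv bolus 2 mg/kg in 5% DMSO/40% PEG400/55% saline and/or oral gavage 10 mg/kg as 0.445% microcrystalline cellulose microsuspension; BALB/C nude mice (15−20 g, N = 16 per arm) or male Sprague−Dawley rats (250 ± 20 g, N = 3). Blood at eight (po) or nine (iv) time points into sodium heparin, plasma by LC-MS/MS, noncompartmental analysis.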
# [5] = Oral bioavailability in BALB/C mouse at 10 mg/kg by LC-MS/MS method; assay type: ADME, organism-based; settings: BALB/C, in vivo
# In short: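 Bioavailability from single-dose iv (2 mg/kg, 5% DMSO/40% PEG400/55% saline) and oral gavage (10 mg/kg, 0.445% microcrystalline cellulose microsuspension) studies in BALB/C nude mice (N = 16 per arm); plasma at eight (po) or nine (iv) time points, LC-MS/MS, noncompartmental analysis.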
IC50 [1],IC50 (Histone deacetylase 1),IC50 (Histone deacetylase 8),IC50 (Cytochrome P450 2C19),IC50 (Histone deacetylase 2),IC50 (Histone deacetylase 7),Cmax [2],half-life [3],Tmax [4],bioavailability [5],Compound
3.4 µM,0.06 µM,> 30 µM,43 µM,0.25 µM,> 30 µM,–,–,–,–,CN1C[C@H](C(=O)Nc2ccc(Cl)cc2)[C@@H](c2ccc(/C=C/C(=O)Nc3ccccc3N)cc2)C1
1.6 µM,0.14 µM,> 30 µM,43 µM,0.27 µM,> 30 µM,450 ng/mL,6.2 h,1 h,89%,CN1C[C@@H](C(=O)Nc2ccc(Cl)cc2)[C@H](c2ccc(/C=C/C(=O)Nc3ccccc3N)cc2)C1
5 µM,0.1 µM,> 30 µM,21 µM,0.22 µM,> 30 µM,828 ng/mL,3.4 h,2 h,49%,CN1C[C@H](C(=O)Nc2ccc(Cl)cc2)[C@@H](c2ccc(/C=C/C(=O)Nc3ccccc3N)cc2F)C1 (racemic)
